Source: ChEMBL document CHEMBL5715946 (Chem Biol, 2010)
Activity calls are given as the source filed them. The calls are words filed in the database; no cut-off is given here.

Experiments:
[1] = test system: Antioxidant response element; test: Induction of ARE activity in serum-deprived neonatal Wistar rat cardiomyocytes assessed as increase in GST Ya expression up to 400 nM measured after 24 hrs by Western blot analysis; assay type: cell-based; conditions: Cardiomyocyte
How it was run: (§1)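 Neonatal rat cardiomyocytes exposed to samples or vehicle in M-199 with 1% penicillin-streptomycin, no serum, for 24 hr. GST Ya and HO-1 mRNA measured by real-time qPCR (mean ± SD, n = 3); protein by western blot with β-actin as control.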

[2] = target: Macrophage migration inhibitory factor (Rattus norvegicus) (UniProt P30904); test: Induction of MIF-stimulated ARE activity in rat H9c2 cells assessed as increase in GST Ya expression at 3 uM incubated for 24 hrs by RT-qPCR analysis; assay type: cell-based
Cardiac muscle cell = test: Potency index, ratio of trolox MEC1.5 to test compound MEC1.5 for cytoprotective activity against serum deprivation-induced neonatal Wistar rat cardiomyocyte death; assay type: functional
[3] = Upregulation of glutathione S-transferase Y(b) subunit gene expression in serum-deprived neonatal Wistar rat cardiomyocyte at 0.37 uM incubated for 21 hrs by microarray analysis relative to control; assay type: functional, Cardiac muscle cell
How it was run: (§2)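 Primary neonatal rat cardiomyocytes, isolated by proteinase digestion with preplating to deplete nonmyocytes, cultured in serum-free medium with or without 0.37 μM compound for 21 hr. Total RNA was recovered and global expression profiled on an Affymetrix GeneChip rat genome U34A array (about 7000 known genes). Change is relative to untreated cells.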

[4] = Upregulation of multidrug resistance protein gene expression in serum-deprived neonatal Wistar rat cardiomyocyte at 0.37 uM incubated for 21 hrs by microarray analysis relative to control; assay type: functional, Cardiac muscle cell; how it was run: as §2
[5] = Upregulation of glutathione reductase gene expression in serum-deprived neonatal Wistar rat cardiomyocyte at 0.37 uM incubated for 21 hrs by microarray analysis relative to control; assay type: functional, Cardiac muscle cell; how it was run: as §2
Rattus norvegicus = species: Rattus norvegicus; test: Binding affinity to rat 6His-tagged VILIP3 expressed in Escherichia coli BL21 (DE3) at 400 nM incubated for 6 hrs using labelled compound by scintillation proximity assay
How it was run: (§3)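 Scintillation proximity assay: 6His-tagged protein (hMIF, rat GST Ya or rat VILIP3) captured on copper His-tag SPA beads with [3H]-BTZO-1; emitted light counted on a microplate scintillation counter. Mean of n = 2.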

H9c2 = test: Effect on protein oxidation in rat H9c2 cells at 10 uM incubated for 24 hrs under serum-free medium by Western blot analysis; assay type: functional, cell-based
[6] = Upregulation of glutathione S-transferase Yc1 subunit gene expression in serum-deprived neonatal Wistar rat cardiomyocyte at 0.37 uM incubated for 21 hrs by microarray analysis relative to control; assay type: functional, Cardiac muscle cell; how it was run: as §2
[7] = Upregulation of Fischer 344 GST Yc subunit gene expression in serum-deprived neonatal Wistar rat cardiomyocyte at 0.37 uM incubated for 21 hrs by microarray analysis relative to control; assay type: functional, Cardiac muscle cell
How it was run: (§4)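 Primary neonatal rat cardiomyocytes cultured with or without 0.37 μM compound in serum-free medium for 21 hr. Total RNA profiled on the rat genome U34A GeneChip array (about 7000 known genes).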

[8] = target: Macrophage migration inhibitory factor (Rattus norvegicus, UniProt P30904); test: Inhibition of recombinant rat MIF expressed in Escherichia coli BL21 (DE3) assessed as reduction in tautomerase activity using L-dopachrome carboxy-methyl ester as substrate by spectrophotometry
How it was run: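 Purified recombinant rat MIF tautomerase assayed with purified L-dopachrome carboxy-methyl ester as substrate in pH 6.0 buffer; rate taken over the initial 30 s. Mean ± SD, n = 4.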

[9] = Upregulation of thioredoxin reductase gene expression in serum-deprived neonatal Wistar rat cardiomyocyte at 0.37 uM incubated for 21 hrs by microarray analysis relative to control; assay type: functional, Cardiac muscle cell; how it was run: as §2
[10] = target: T1, Macrophage migration inhibitory factor (Homo sapiens, UniProt P14174); test: Binding affinity to recombinant human C-terminal His-tagged MIF expressed in Escherichia coli BL21 (DE3) at 400 nM incubated for 6 hrs using labelled compound by scintillation proximity assay; how it was run: as §3
T1 sequence (P14174 whole entry): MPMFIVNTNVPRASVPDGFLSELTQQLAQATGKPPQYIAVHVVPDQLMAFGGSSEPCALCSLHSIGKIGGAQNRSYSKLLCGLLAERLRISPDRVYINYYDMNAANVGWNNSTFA

[11] = test system: Antioxidant response element; test: Induction of ARE activity in serum-deprived neonatal Wistar rat cardiomyocytes assessed as increase in HO-1 mRNA level up to 3 uM measured after 24 hrs by RT-qPCR analysis; assay type: cell-based; conditions: Cardiomyocyte; how it was run: as §1
[12] = target: Macrophage migration inhibitory factor (Rattus norvegicus) (UniProt P30904); test: Induction of MIF-stimulated ARE activity in rat H9c2 cells assessed as increase in HO-1 expression at 3 uM incubated for 6 hrs by RT-qPCR analysis; assay type: cell-based
[13] = Upregulation of NAD(P)H-menadione oxidoreductase gene expression in serum-deprived neonatal Wistar rat cardiomyocyte at 0.37 uM incubated for 21 hrs by microarray analysis relative to control; assay type: functional, Cardiac muscle cell; how it was run: as §4
[14] = test system: Antioxidant response element; test: Induction of ARE-mediated GST Ya mRNA expression in MIF siRNA transfected rat H9c2 cells at 3 uM measured after 24 hrs by RT-qPCR analysis; assay type: cell-based
How it was run: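 H9c2 cells transfected with MIF siRNA or control siRNA (100 nM, Oligofectamine), then treated with 3 μM compound with or without 0.8 μM rMIF for 24 hr. GST Ya and HO-1 mRNA by real-time qPCR; mean ± SD, n = 3. MIF effect on drug efficacy tested by Aspin-Welch test.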

[15] = Upregulation of NAD(P)H: quinone reductase gene expression in serum-deprived neonatal Wistar rat cardiomyocyte at 0.37 uM incubated for 21 hrs by microarray analysis relative to control; assay type: functional, Cardiac muscle cell; how it was run: as §4
[16] = Upregulation of gamma-glutamylcysteine synthetase gene expression in serum-deprived neonatal Wistar rat cardiomyocyte at 0.37 uM incubated for 21 hrs by microarray analysis relative to control; assay type: functional, Cardiac muscle cell; how it was run: as §2
[17] = test system: Antioxidant response element; test: Induction of rat ARE activity expressed in rat H9c2 cells assessed as increase in ARE luciferase activity measured after 24 hrs by steady-glo luciferase Assay; assay type: cell-based
How it was run: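 H9c2 cells transiently transfected with pGL3-ARE-Luc or pGL3-mARE-Luc, compound exposure 24 hr, luciferase read by Steady-Glo. MEC2.0 is the concentration giving a doubling of luciferase activity. Mean ± SD, n = 4.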

[18] = Reduction in MIF expression in MIF siRNA transfected rat H9c2 cell lysates at 3 uM measured after 24 hrs ELISA relative to control; assay type: functional; design: scale not given: the % may be the effect or the level left
How it was run: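 H9c2 cells transfected with 100 nM rat MIF siRNA or negative-control siRNA using Oligofectamine in Opti-MEM, then treated with 3 μM compound for 24 hr. MIF mRNA by real-time qPCR; MIF protein in cell lysate and medium by ELISA. Mean ± SD, n = 3.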

[19] = target: Macrophage migration inhibitory factor (Rattus norvegicus) (UniProt P30904); test: Inhibition of MIF tautomerase activity in rat H9c2 cells at 30 uM using L-dopachrome carboxy-methyl ester as substrate incubated for 6 hrs under serum-free medium by spectrophotometry relative to control; assay type: cell-based
How it was run: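 H9c2 cells exposed to 30 μM compound for 6 hr; MIF tautomerase activity then measured in cell lysate.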

[20] = Upregulation of catalase gene expression in serum-deprived neonatal Wistar rat cardiomyocyte at 0.37 uM incubated for 21 hrs by microarray analysis relative to control; assay type: functional, Cardiac muscle cell; how it was run: as §2

Chain of Macrophage migration inhibitory factor (Rattus norvegicus) (P30904 2-115 limits assumed): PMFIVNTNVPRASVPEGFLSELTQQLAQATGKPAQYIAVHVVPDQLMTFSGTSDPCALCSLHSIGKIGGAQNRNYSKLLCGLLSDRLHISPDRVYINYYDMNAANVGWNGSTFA
Chain of Macrophage migration inhibitory factor (Rattus norvegicus, UniProt P30904) (P30904 2-115 limits assumed): as above

## O=c1nc(-c2ccccn2)sc2ccccc12 [BTZO-1]
[1]
  Activity: Active
[2]
  Activity: Active
Cardiac muscle cell
  Ratio: 10000
[3]
  fold change (FC): 2.5
[4]
  fold change (FC): 2.7
[5]
  fold change (FC): 4.4
Rattus norvegicus
  Activity: inactive
H9c2
  Activity: inactive
[6]
  fold change (FC): 2.1
[7]
  fold change (FC): 2.3
[8]
  IC50: > 30 µM
[9]
  fold change (FC): 2.8
[10]
  Kd: 0.0686 µM
[11]
  Activity: Active
[12]
  Activity: Active
[13]
  fold change (FC): 2.8
[14]
  Activity: inactive
[15]
  fold change (FC): 9.4
[16]
  fold change (FC): 2.4
[17]
  Activity: Dose-Dependent Effect
  MEC2: 0.82 µM
[18]
  Activity: ~50%
[19]
  inhibition: 20%
[20]
  fold change (FC): 2.3
